Bioassay records from PubChem BioAssay.
WNV protease inh – inhibitors of West Nile virus NS2B-NS3 protease. P06935. WNV NS2B-NS3 protease, fluorogenic substrate Ex360/Em465; hits give low values. z-score (test concentration not listed). 65,000 compounds, 0.18% hits. AID 577; in the data active = z-score below about -3
Target sequence (P06935 1371-1501 limits assumed): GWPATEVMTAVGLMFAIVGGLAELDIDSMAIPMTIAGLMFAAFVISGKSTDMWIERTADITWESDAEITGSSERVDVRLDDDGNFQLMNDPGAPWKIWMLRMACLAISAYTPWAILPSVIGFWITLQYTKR
Target sequence (P06935 1502-1679 limits assumed): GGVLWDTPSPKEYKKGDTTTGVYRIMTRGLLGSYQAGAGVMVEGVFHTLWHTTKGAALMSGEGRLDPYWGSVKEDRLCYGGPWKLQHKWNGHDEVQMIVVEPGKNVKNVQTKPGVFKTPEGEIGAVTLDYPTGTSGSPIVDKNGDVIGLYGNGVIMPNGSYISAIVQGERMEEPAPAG
AP complement – alternative pathway complement inhibition, orthogonal assay; Human serum alternative complement pathway, LPS-coated ELISA, C3 deposition; tested in compound mixtures; inhibition, % at 5 µM; 62,000 compounds, 0.08% hits; AID 1235;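 active = inhibition above 30% in each of the two pooled mixtures holding the compound, so the lower value exceeds 30%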
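Assay system: Human serum alternative complement pathway, C3 deposition on LPS-coated wells | Incubation: 1 h serum-compound exposure at 37 °C | Doses: 5 µM per compound in ten-compound mixtures | Read-out: Percent inhibition | Technique: ELISA with HRP anti-human C3 antibody, TMB substrate, absorbance 450 nm | Replication: Two pool placements per compound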
D1 allo mod – allosterically modulates the human D1 dopamine receptor. P21728. B-score at 10 µM. HEK293 D1, CRE-luciferase, dopamine EC30 potentiation; actives deviate in either direction. 58,000 compounds, 5.9% hits;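 active = luminescence count or its row- and column-corrected plate score outside the 99.7% band of the plate's sample wells, on either side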
DAT uptake mod – human DAT dopamine uptake with cocaine, either direction. 110,000 compounds, 1.3% hits. LLC-PK1 hDAT cells, [14C]-dopamine uptake with cocaine IC80; actives deviate in either direction. AID 449768. B-score at 10 µM. Q01959;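 active = Z score or B-score, a plate-position-corrected score, falls beyond the plate's 99.7% confidence bounds, in either direction; inactive = both scores lie inside the 99.7% bounds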
Each line names hits and unclear results; the compound was inactive in the other large screens. Only a selection was taken, and hits are over-represented in it overall.

O=C(NCCN1CCN(C(=O)c2cccs2)CC1)c1cccs1	none
COc1cc2c(cc1O)CCN(C(=O)c1ccco1)C2C (stereo unspecified)	none (no result: WNV protease inh, AP complement, D1 allo mod)
CCOc1ccc(OCc2ccc(C(=O)O)o2)cc1	D1 allo mod -5.1
Cc1cc(-c2cc(N)n(-c3ccccc3)n2)c(C)n1C1CCCC1	DAT uptake mod 2.1
COc1ccccc1N1CCN(C/C(C)=C/c2ccccc2)CC1	D1 allo mod -3.6
COc1ccc(OCC(O)COc2ccc(C(=O)O)cc2)cc1 (stereo unspecified)	DAT uptake mod 2.67
CC(=O)c1c(C)[nH]c(C(=O)NCCc2cccc(C)c2)c1C	D1 allo mod -2.7
COc1ccc(Nc2ccnc3ccccc23)cc1	D1 allo mod -3.7
O=C(Nc1ccc(Oc2cccc3ccccc23)cc1)c1ccco1	DAT uptake mod 2.36 (no result: WNV protease inh, AP complement, D1 allo mod)
Cc1ccccc1NC(=O)CSc1nnc(-c2ccoc2C)n1CCc1ccccc1	none
COc1ccc(-c2nc(CSCC(=O)N3CCC(C(N)=O)CC3)c(C)o2)cc1OC	none
O=C(c1ccco1)N1CCN(C(=O)c2cc3c(=O)oc4ccccc4c3s2)CC1	none
O=S(=O)(N1CCOCC1)n1c(Cc2ccccc2)nc2ccccc21	D1 allo mod 4.4
Cc1ccc(S(=O)(=O)NC(=O)c2cc(C)n(CCCN3CCOCC3)c2C)cc1	D1 allo mod -2.41 (no result: DAT uptake mod)
O=C(CNC(=O)c1cccs1)NCCN1CCN(c2ccccc2F)CC1	D1 allo mod -3.61
CC(C)NC(=O)c1c(CSc2ccccc2)noc1C(=O)NCc1ccccc1	DAT uptake mod 2.8 (no result: WNV protease inh, AP complement, D1 allo mod)
CC(=O)Nc1cccc(-c2nnc(-c3ccccc3)o2)c1	DAT uptake mod -8.4
CCCCn1c(CN2CCN(c3cccc(Cl)c3)CC2)nc2c1c(=O)n(C)c(=O)n2C	D1 allo mod -2.9
C=CCn1c(=O)c2ccccc2n2c(SCc3nc4ccccc4s3)nnc12	DAT uptake mod 3.6 (no result: WNV protease inh, AP complement, D1 allo mod)
C=CCn1c(=O)c2ccccc2n2c(SCC(N)=O)nnc12	none (no result: WNV protease inh, AP complement, D1 allo mod)
Cc1occc1-c1nnc(SCC(=O)N2CCCc3ccccc32)n1Cc1ccco1	D1 allo mod -2.62
COc1ccc(CC(=O)Nc2cccc(-c3nnc(-c4ccc(C)cc4)o3)c2)cc1OC	none
O=C(NCc1ccccc1)c1onc(CSc2ccccc2)c1C(=O)NCc1ccccc1	DAT uptake mod 1.6 (no result: WNV protease inh, AP complement, D1 allo mod)
CCOC(=O)c1c(N2C(=O)Nc3cc(Cl)c(Cl)cc3N2O)sc2c1CCCCC2	DAT uptake mod 3.8 (no result: WNV protease inh, AP complement, D1 allo mod)
Cn1c(=O)[nH]c(=O)c2c1nc(N1CCN(Cc3ccccc3)CC1)n2CCCc1ccccc1	none
CCc1cc(C(=O)COc2ccccc2F)c(O)cc1O	none
O=C(NCc1ccccc1)c1onc(CSc2ccc(Cl)cc2)c1C(=O)NCc1ccccc1	none (no result: WNV protease inh, AP complement, D1 allo mod)
COc1cc(CCC(O)CC(=O)CCc2ccccc2)ccc1O (stereo unspecified)	none (no result: WNV protease inh, AP complement, D1 allo mod)
FC(F)(F)c1cccc(Cn2nnnc2-c2cccc(C(F)(F)F)c2)c1	none (no result: WNV protease inh, AP complement, D1 allo mod)
Cc1cc2ccccc2n1CCNC(=O)c1ccc(S(=O)(=O)N2CCCCC2)cc1	DAT uptake mod 2.5 (no result: WNV protease inh, AP complement, D1 allo mod)
COC(=O)c1ccc(C(=O)OC)c(N)c1	none
NC(=O)c1ccccc1NS(=O)(=O)c1cccs1	DAT uptake mod -3.16
COC(=O)C(C)Oc1ccc2c3c(c(=O)oc2c1)CCCCC3 (stereo unspecified)	none
O=C(CCCCCCN1C(=O)c2ccccc2C1=O)N1CCC(c2ccccc2)C1 (stereo unspecified)	DAT uptake mod 3.4 (no result: WNV protease inh, AP complement, D1 allo mod)
CCOC(=O)N1CCC(NC(=O)CSCc2nc(-c3ccc(OC)c(OC)c3)oc2C)CC1	none (no result: DAT uptake mod)
Cc1ccc(C(=O)Nc2nc3ccc(S(C)(=O)=O)cc3s2)s1	none
CCCOC(=O)CCc1n[nH]c(=O)[nH]c1=O	none
CCOC(=O)/C(C#N)=C1/C=CN(c2ccc(C)cc2)C=N1	none (no result: WNV protease inh, AP complement, D1 allo mod)
CCc1nnc(NC(=O)C2CCN(C(=O)NC3CCCCC3)CC2)s1	AP complement 34.1 (no result: DAT uptake mod)
O=C(Cc1ccccc1F)Nc1nc(-c2cccs2)cs1	DAT uptake mod 3.35
COc1ccc2c(c1)c(=O)oc1cc(OCC(=O)N3CCCC(C)C3)ccc12 (stereo unspecified)	DAT uptake mod -2.46
C/C(N)=C(/C#N)C(=O)CSc1nc2ccc(C)cc2[nH]1	D1 allo mod -2.6
CCn1c(SCC(=O)Nc2ccc3c(c2)OCCO3)nnc1-c1ccco1	none
COc1ccc(CCNS(=O)(=O)c2cccc3nsnc23)cc1OC	none
C#CCOCCOCCOCCNc1nc(N2CCN(C(=O)C([C@@H](C)CC)n3cc(C(N)COC(=O)C(F)(F)F)nn3)CC2)nc(N2CCN(C(=O)[C@H](CCCCN)n3cc(C(N)[C@H](C)CC)nn3)CC2)n1 (stereo partly specified)	none (no result: WNV protease inh, AP complement, D1 allo mod)
